According to ChEMBL document CHEMBL3259783, “Inhibitory effects of novel synthetic methimazole derivatives on mushroom tyrosinase and melanogenesis” (Bioorg Med Chem, 2014):
Active and inactive are the calls of the source. The rule behind the calls is not given here.

Key:
[1] = target: T1, Tyrosinase (Agaricus bisporus) (UniProt O42713); assay: (§1) Inhibition of mushroom tyrosinase-mediated L-tyrosine hydroxylation after 30 mins by ELISA
T1 sequence (whole entry): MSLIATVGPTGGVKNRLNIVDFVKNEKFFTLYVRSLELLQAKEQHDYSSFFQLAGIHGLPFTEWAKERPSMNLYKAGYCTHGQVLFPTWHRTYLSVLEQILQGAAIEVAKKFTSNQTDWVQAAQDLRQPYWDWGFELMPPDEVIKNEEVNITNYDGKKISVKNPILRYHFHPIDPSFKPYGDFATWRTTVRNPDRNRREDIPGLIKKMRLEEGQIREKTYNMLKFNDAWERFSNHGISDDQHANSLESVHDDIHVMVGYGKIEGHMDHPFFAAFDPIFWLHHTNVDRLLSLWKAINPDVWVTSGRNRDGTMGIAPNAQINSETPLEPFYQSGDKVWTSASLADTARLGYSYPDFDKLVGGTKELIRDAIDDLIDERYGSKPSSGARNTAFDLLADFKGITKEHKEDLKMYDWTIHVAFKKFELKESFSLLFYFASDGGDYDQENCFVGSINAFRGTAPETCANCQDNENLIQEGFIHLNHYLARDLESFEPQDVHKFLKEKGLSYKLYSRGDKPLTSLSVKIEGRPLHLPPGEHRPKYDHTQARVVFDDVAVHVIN
Summary of the method: (§2)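 Mushroom tyrosinase with L-tyrosine substrate; dipotassium hydrogen phosphate buffer as vehicle control. Mixture held 25 °C for 30 min, dopachrome read at 475 nm. Inhibition % = (1 − ABSsample/ABScontrol) × 100. IC50 from regression of the dose–response curve; triplicate, mean ± SD of 3 independent runs.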

[2] = target: T1, Tyrosinase (Agaricus bisporus); assay: Mixed-type inhibition of mushroom tyrosinase-mediated L-tyrosine oxidation assessed as enzyme-substrate-inhibitor complex after 10 mins by Lineweaver-Burk plot analysis
[3] = (§3) Antimelanogenic activity in mouse B16/F10 cells assessed as inhibition of alpha-MSH-induced melanin formation at 1 mM after 24 hrs by ELISA relative to control; format: functional; conditions: B16-F10, 24 h
Summary of the method: (§4)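 B16/F10 cells seeded 1 × 10^5 per well, grown 48 h at 37 °C, 5% CO2; stimulated with 100 nM α-MSH for 24 h, then exposed to 1 mM test agent (kojic acid reference) for 24 h. After PBS washes, pellets dissolved in 1 N NaOH/10% DMSO, 1 h at 80 °C; A405 read. Content = sample/control × 100%; triplicate, mean ± SD.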

Tyrosinase [4] = target: T2, Tyrosinase (Agaricus bisporus, UniProt O42713); assay: Noncompetitive inhibition of mushroom tyrosinase-mediated L-tyrosine oxidation assessed as enzyme-inhibitor complex after 10 mins by Lineweaver-Burk plot analysis
T2 sequence (O42713 whole entry): T1 sequence (whole entry)

[5] = Cytotoxicity against mouse B16/F10 cells at 1 mM after 24 hrs by MTT assay; format: cell-based; conditions: b16-f10, 24 h, 1000 µM
Summary of the method: (§5)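 B16/F10 cells in DMEM with 10% FBS, penicillin, streptomycin and amphotericin at 37 °C, 5% CO2. Seeded 3 × 10^4 per well, adhered 24 h, exposed to 1 or 2 mM compound in fresh DMEM for 24 h. MTT (0.5 mg/mL in PBS) added for 40 min at 37 °C; formazan dissolved in DMSO, A570 read. Viability as % of untreated control; triplicate.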

[6] = Cytotoxicity against mouse B16/F10 cells at 2 mM after 24 hrs by MTT assay; format: cell-based; conditions: b16-f10, 24 h, 2000 µM; summary of the method: as §5
Tyrosinase [7] = target: T2, Tyrosinase; assay: as §1; summary of the method: as §2
[8] = target: T1, Tyrosinase (Agaricus bisporus); assay: Noncompetitive inhibition of mushroom tyrosinase-mediated L-tyrosine oxidation assessed as enzyme-substrate-inhibitor complex after 10 mins by Lineweaver-Burk plot analysis
B16-F10 = assay: as §3; format: functional; summary of the method: as §4
Tyrosinase [9] = target: T2, Tyrosinase; assay: Mixed-type inhibition of mushroom tyrosinase-mediated L-tyrosine oxidation assessed as enzyme-inhibitor complex after 10 mins by Lineweaver-Burk plot analysis

inhibition [1]	IC50 (Tyrosinase [7]) [mM]	Compound	inhibition at 1000 µM [3] [%]	also measured
inactive		Cn1ccn(CC(N)C(=O)O)c1=S (stereo not drawn)		
Dose-dependent effect		Cn1ccnc1S [METHIMAZOLE]	88.7	Kis [2]: 1.91 mM
inactive		COC(=O)C(Cn1ccn(C)c1=S)NC(=O)OC(C)(C)C (stereo not drawn)		
Dose-dependent effect	1.45	Cn1ccn(C(=O)OC(C)(C)C)c1=S	49.3	Ki (Tyrosinase [4]): 1.75 mM; Activity [5]: Non-toxic; Activity [6]: Non-toxic; Kis [8]: 1.75 mM
Dose-dependent effect	4.11	Sc1ncc[nH]1		Activity [5]: Toxic; Kis [2]: 2.8 mM; inhibition (B16-F10): Active; Ki (Tyrosinase [9]): 570 µM
inactive		COC(=O)C(N)Cn1ccn(C)c1=S (stereo not drawn)		
	1.43	Cn1cc[nH]c1=S [METHIMAZOLE]		Activity [6]: Toxic; Ki (Tyrosinase [9]): 470 µM
		O=c1cc(CO)occ1O [KOJIC ACID]	56.9	
